Compound activity (PubChem BioAssay)
TLR9-MyD88 inh – inhibitors of TLR9-MyD88 association in cells, primary screen, cell-based, CHO, BLA complementation, fluorescence | Toll-like receptor 9 (Homo sapiens) + Myeloid differentiation primary response protein … | CCF4 FRET ratio | inhibition, % at 4.98 µM | 0.21% of 340,000 active;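 active means inhibition above the mean over all tested compounds plus 3 SD, cut at about 21% in these data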;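 further: 0% = DMSO only wells and 100% = clavulanate BLA inhibitor control wells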
NOD2-RIPK2 inh – NOD2-RIPK2 binding disruptors in cells, primary screen, fluorescence, CHO cells, BLA complementation; Receptor-interacting serine/threonine-protein kinase 2 (Homo sapiens), O43353; CCF4 ratio; inhibition, % at 4.98 µM; 0.38% of 360,000 active; in the data active means inhibition above about 21%;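 further: 0% = vehicle only and 100% = reference blocker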
MC4R antag cAMP – MC4R antagonists of cAMP signaling, primary screen, cell-based, TR-FRET, antagonist arm of biased-ligand search. Melanocortin receptor 4 (Homo sapiens), P32245. MC4R-expressing cells, MTII-stimulated cAMP, LANCE TR-FRET. inhibition, % at 6.5 µM. 0.48% of 360,000 active. AID 540295, 2011;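 active means inhibition above its plate's cutoff, the mean of tested wells on that plate plus 3 SD, cut at about 29% in these data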;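 further: 0% = Melanotan II alone and 100% = Melanotan II plus saturating MCL0020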
Target sequence (P32245 whole entry, looked up): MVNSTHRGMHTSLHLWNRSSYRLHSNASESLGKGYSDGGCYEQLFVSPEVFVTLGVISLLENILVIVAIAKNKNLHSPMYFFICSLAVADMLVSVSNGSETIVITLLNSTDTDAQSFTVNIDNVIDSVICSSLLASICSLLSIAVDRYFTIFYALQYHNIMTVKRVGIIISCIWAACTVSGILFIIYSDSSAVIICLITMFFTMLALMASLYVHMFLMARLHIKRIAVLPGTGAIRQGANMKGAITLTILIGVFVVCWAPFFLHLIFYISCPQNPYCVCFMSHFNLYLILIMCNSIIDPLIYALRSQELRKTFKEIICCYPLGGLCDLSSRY
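System: U2OS cells stably expressing human melanocortin 4 receptor (MC4R). Reagent: Melanotan II challenge after compound preincubation. Doses: 6.5 µM. Times: 30-min compound, 1-h challenge, 1-h detection, room temperature. Measured by: TR-FRET with Eu-cAMP and labeled anti-cAMP, 671 nm. Replicates: singlicate.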
MC4R barr agon – MC4R agonists recruiting beta-arrestin, primary screen, cell-based, luminescence, agonist arm of biased-ligand search; Melanocortin receptor 4 (Homo sapiens), P32245; U2OS MC4R beta-arrestin complementation; percent of melanotan II response, DMSO zero; activation, % at 8.9 µM; 0.98% of 360,000 active;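 active means activation above a per-plate cutoff, the mean activation of sample wells on that plate plus 3 SD, cut at about 8% in these data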
TLR4 MyD88 comp – inhibitors of TLR4-MyD88 association in cells, primary screen, cell-based, HeLa CL3-4, BLA complementation, FRET ratio | Toll-like receptor 4 (Homo sapiens) + Myeloid differentiation primary response protein … | inhibition, % at 8.4 µM | AID 861, 2007 | 0.18% of 200,000 active | HeLa CL3-4 TLR4/MyD88 BLA complementation; in the data active means inhibition above about 25%;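 further: 0% = vehicle and 100% = reference inhibitor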
cAMP nonselect – nonselective cAMP signaling inhibitors, parental cells, counter-screen for MC4R biased antagonist project, cell-based, TR-FRET, U2OS, forskolin, triplicate; shares compounds with MC4R antag cAMP; LANCE TR-FRET; inhibition, % at 6.5 µM; 26% of 1,600 active; AID 602193, 2012;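 active means mean inhibition over triplicates above the low-control well mean plus 3 SD, set per campaign, cut at about 13% in these data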;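 further: signal is single emission at 671 nm which falls as cellular cAMP rises; 0% = forskolin-stimulated wells and 100% = buffer without forskolin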
MC4R antag conf – MC4R cAMP antagonists, retest, confirmation, cell-based, TR-FRET | shares compounds with MC4R antag cAMP | MC4R-expressing cells, MTII-stimulated cAMP | 27% of 1,600 active | inhibition, % at 6.5 µM; in the data active means inhibition above about 29%;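 further: 0% = agonist stimulated wells alone and 100% = agonist stimulated wells plus saturating reference antagonist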
Numbers without * were called inactive; . = no result given. Rows were chosen to be rich in hits. Some 1.8% of all compounds tested hit in one or more screens of this group.

SMILES	TLR9-MyD88 inh	NOD2-RIPK2 inh	MC4R antag cAMP	MC4R barr agon	TLR4 MyD88 comp	cAMP nonselect	MC4R antag conf
CCC(C)NS(=O)(=O)c1ccc(NC(=O)CNCc2cccs2)cc1 (centres undefined)	0	-7	16	0	.	.	.
Cc1ccc(C(=O)O)cc1NC(=O)Nc1ccc2c(c1)OCO2	-6	-7	30*	2	-7	2	-1
CC(=O)c1cccc(NC(=O)c2ccc3ccccc3c2)c1	1	5	4	0	.	.	.
Cc1nc(NCC2CCCO2)c2nnn(Cc3c(F)cccc3Cl)c2n1 (centres undefined)	4	3	2	-3	6	.	.
O=C(c1cnc(Cl)c(Cl)c1)N1CCN(S(=O)(=O)c2ccc3ccccc3c2)CC1	-1	-2	36*	-4	.	17*	54*
CC(C)N1CCC(N2CCN(Cc3cc4c(cc3Cl)OCO4)CC2CCO)CC1 (centres undefined)	8	0	12	0	-22	.	.
S=c1nc[nH]c2c1[nH]c1ccc(Cl)cc12	-4	4	35*	2	.	3	-4
Nc1ccc(C(=O)NN2C(=O)[C@H](Cl)C2c2ccc(Cl)cc2)cc1 (some centres undefined)	-2	-1	37*	0	.	22*	19
CCOc1ccc(N(CC(=O)N2CCCC2)S(=O)(=O)c2ccc(F)cc2)cc1	-1	3	-1	-3	.	.	.
COC(=O)c1ccc2c(=O)[nH]c(COC(=O)c3c(-c4ccccc4Cl)noc3C)nc2c1	-2	2	29*	2	.	-1	5
CS(=O)(=O)c1ccc(Cl)c(NC(=O)COC(=O)CNC(=O)c2ccc(Br)o2)c1	8	-2	32*	1	-2	2	4
Cc1ccc(S(=O)(=O)NCC(=O)OCC(=O)c2cccs2)cc1	-4	-11	38*	-1	-12	7	13
CCCCNc1c(-c2cccc(-c3ccc(OC)cc3)c2)nc2cc(C)ccn12	3	4	34*	0	.	30*	56*
COc1ccc(C2=NOC3(CC(=O)N(c4ccc(F)cc4)C3=O)C2)cc1 (centres undefined)	-2	0	29*	2	.	2	-6
CC1(C2CC2)NC(=O)N(CC(=O)Nc2ccc(SC(F)F)cc2)C1=O (centres undefined)	5	-4	8	-1	.	.	.
O=C(O)c1cccc(-n2sc3ccccc3c2=O)c1	0	4	14	-3	.	.	.
O=C(Nc1ccc(F)cc1)c1cnc(-c2ccccc2)nc1-c1ccccc1	1	-4	12	8	0	.	.
COC(=O)[C@H](Cc1ccccc1)NC(=O)NCCc1ccc(F)cc1	.	-4	29*	-1	.	32*	35*
CC(C)=C[C@@H]1C[C@H](C)[C@H]2CC[C@H](C)c3c(O[C@@H]4O[C@@H](C)[C@@H](O)[C@@H](O)[C@@H]4O)c(O)c(C)c1c32	0	-8	7	1	.	.	.
CS(=O)(=O)c1ccc(C(=O)OCC(=O)NC(=O)C2COc3ccccc3O2)cc1[N+](=O)[O-] (centres undefined)	-21	-4	31*	-2	.	13	21
O=C(O)CSc1nc2ccccc2nc1Cc1ccccc1F	1	-5	31*	-2	.	-1	7
CCOC(=O)c1sc(NC(=O)CCc2ccc(OC)cc2)nc1C	1	-2	50*	2	.	1	16
Fc1cccc(Cc2c(-c3ccccc3)nc3c4ccccc4ccn23)c1	.	7	.	.	.	.	.
CC(Cc1nnc(N)s1)c1ccccc1 (centres undefined)	-11	11	14	-2	.	.	.
Cc1noc(C)c1CN1C(=O)c2cccc([N+](=O)[O-])c2C1=O	-6	0	30*	0	.	1	-10
SMILES	TLR9-MyD88 inh	NOD2-RIPK2 inh	MC4R antag cAMP	MC4R barr agon	TLR4 MyD88 comp	cAMP nonselect	MC4R antag conf
CC(C)=CC(=O)N1CCC(n2nccc2NC(=O)CCc2ccccc2)CC1	1	0	35*	3	.	4	6
O=C(Nc1ccccc1)OCCOc1ccc(Br)cc1	-7	-5	4	0	.	.	.
O=C(Cn1cc(C(F)(F)F)cc(Cl)c1=O)NCc1ccc(Cl)cc1Cl	-8	-1	-2	7	.	.	.
COC(=O)CNC(c1ccccc1)c1cc(Br)ccc1NC(=O)CCN1CCOCC1 (centres undefined)	0	-8	29*	2	5	6	-5
Cc1ccc(C)c(N2CCN(C(=O)COc3cc(=O)n(C)c4ccccc34)CC2)c1	-13	3	-13	0	6	.	.
COc1ccc(C2NC(c3ccc(OC)cc3)C(c3ccccc3)C(=O)C2c2ccccc2)cc1 (centres undefined)	-8	-3	0	-1	1	.	.
Cn1cnc(S(=O)(=O)N2CCN(C(c3ccccc3)c3ccccc3)CC2)c1	3	-18	2	1	.	.	.
CSc1nc2sc3c(c2c2nnnn12)CC(C)(C)OC3	.	.	.	.	0	.	.
Cc1cccc2sc(N(CCCN(C)C)C(=O)c3sc4ccccc4c3Cl)nc12	0	8	-4	3	-2	.	.
Cc1ccsc1/C=C(\C#N)C(=O)NC1CCS(=O)(=O)C1 (centres undefined)	-1	5	-1	-3	-5	.	.
S=c1[nH]ccc2ccccc12	-4	-9	29*	-2	.	-3	0
N/C(=N\OC(=O)c1cccc(C(F)(F)F)c1)c1cnccn1	-1	-8	3	0	.	.	.
S=C(Nc1ccccc1Cl)NC1CCN(Cc2ccccc2)CC1	1	8	7	-3	4	.	.
NS(=O)(=O)c1ccc(O)c(NC(=O)c2ccc([N+](=O)[O-])cc2)c1	-9	-2	29*	-1	1	-6	-9
Cc1cc(O)c(NC(=S)NC(=O)c2ccc(-c3ccc(Cl)cc3)o2)cc1C	-2	-5	4	-10	4	.	.
CCOCc1c(C(=O)NC2=Nc3ccccc3NC(CC)=C2C(=O)OCC)oc2ccccc12	-1	-4	38*	6	-1	25*	17
Cc1nn(C)cc1S(=O)(=O)N1CCN(c2ccccc2F)CC1	4	8	13	-1	.	.	.
COc1ccc(Cl)cc1NC(=S)Nc1ccccc1C	-6	6	29*	0	5	-2	-2
